Values joined by “and” are separate entries in the source; they are usually repeats but may differ in a detail not shown here. Equal values may be shown once.
Columns and labels:
[1] = Laser flash photolysis; type: physicochemical; settings: excitation 355 nm, 30 mJ, 0.4 mM in 5× PBS buffer, pH 7
Method in brief: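 Transient absorption after a single 355 nm pulse (third harmonic) from a Nd:YAG laser at 30 mJ pulse energy. Test compound at 0.4 mM in 5× PBS buffer, pH 7, in a 1 cm × 1 cm cuvette. The kinetic trace of the transient species, assigned to the nitronate, was followed over time to obtain its decay.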

[2] = Steady state UV/Vis absorption; type: physicochemical; settings: for ε 355 (extinction coefficient): 355 nm

Row | λmax (additional absorption band) [2] [nm] | ε 355 (extinction coefficient) [2] [M⁻¹ cm⁻¹] | extinction coefficient at λmax ([2]; at 365 nm) | SMILES | time constant of nitronate decay observed at 430 nm [1]
1 | 365 | 4060 | ~ 4000 M^−1 cm^−1 | N[C@@H](CC(=O)O)C(=O)OC(C(=O)O)c1cc2c(cc1[N+](=O)[O-])OCO2.O=C(O)C(F)(F)F (stereo partly drawn) [1b, α-carboxynitropiperonyl L-aspartate] | 0.87 ms and 0.87 ± 0.04 ms
2 |  | 430 |  | N[C@@H](CC(=O)O)C(=O)OC(C(=O)O)c1ccccc1[N+](=O)[O-].O=C(O)C(F)(F)F (mixture of isomers) [1a, α-carboxynitrobenzyl L-aspartate] | 
